In ChEMBL document CHEMBL1153263, “3-Acrylamide-4-aryloxyindoles: synthesis, biological evaluation and metabolic stability of potent and selective EP3 receptor antagonists” (Bioorg Med Chem Lett, 2009):

Target: T1, Prostaglandin E2 receptor EP3 subtype (Homo sapiens, UniProt P43115)
T1 sequence (P43115 whole entry): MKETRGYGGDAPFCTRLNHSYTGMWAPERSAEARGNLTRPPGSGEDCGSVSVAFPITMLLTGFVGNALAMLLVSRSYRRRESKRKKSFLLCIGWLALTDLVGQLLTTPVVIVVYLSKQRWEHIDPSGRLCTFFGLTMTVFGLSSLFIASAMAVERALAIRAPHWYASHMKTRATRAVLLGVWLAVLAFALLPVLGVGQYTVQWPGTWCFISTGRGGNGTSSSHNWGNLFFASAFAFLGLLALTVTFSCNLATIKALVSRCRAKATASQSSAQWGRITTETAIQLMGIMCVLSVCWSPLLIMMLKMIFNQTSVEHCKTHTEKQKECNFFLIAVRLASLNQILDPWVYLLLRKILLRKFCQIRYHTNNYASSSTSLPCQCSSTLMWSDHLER
Experiment: Displacement of [3H]PGE2 from human EP3 receptor at 20 uM in presence of normal buffer
Details: not given

Compound | IC50 [nM]
Cn1cc(/C=C/C(=O)NS(=O)(=O)c2cc(F)c(F)cc2F)c2c(Oc3cnc4ccccc4n3)cccc21 | 7.2
COc1cccc(Oc2cccc3c2c(/C=C/C(=O)NS(=O)(=O)c2cc(F)c(F)cc2F)cn3C)c1 | 5.1
Cn1cc(/C=C/C(=O)NS(=O)(=O)c2ccc(F)c(F)c2)c2c(Oc3ccc4ncccc4c3)cccc21 | 1.9
Cn1cc(/C=C/C(=O)NS(=O)(=O)c2cc(F)c(F)cc2F)c2c(Oc3ccc4ncccc4c3)cccc21 | 8.5
Cn1cc(/C=C/C(=O)NS(=O)(=O)c2cccc(F)c2)c2c(Oc3ccc4ccccc4c3)cccc21 | 17.5
Cn1cc(/C=C/C(=O)NS(=O)(=O)c2ccc(F)c(F)c2)c2c(Oc3ccc(F)c(F)c3)cccc21 | 4.7
Cn1cc(/C=C/C(=O)NS(=O)(=O)c2cc(F)c(F)cc2F)c2c(Oc3ccc(F)c(F)c3)cccc21 | 3.8
Cn1cc(/C=C/C(=O)NS(=O)(=O)c2c(F)cccc2F)c2c(Oc3ccc4ccccc4c3)cccc21 | 5.9
Cn1cc(/C=C/C(=O)NS(=O)(=O)c2cc(F)c(F)cc2F)c2c(Oc3ccc(Cl)cc3F)cccc21 | 4.4
Cn1cc(/C=C/C(=O)NS(=O)(=O)c2cc(F)c(F)cc2F)c2c(Oc3ccc(Cl)cc3)cccc21 | 3
Cn1cc(/C=C/C(=O)NS(=O)(=O)c2ccc(F)c(F)c2)c2c(Oc3ccc(F)c(Cl)c3)cccc21 | 26.9
Cn1cc(/C=C/C(=O)NS(=O)(=O)c2ccccc2Cl)c2c(Oc3ccc4ccccc4c3)cccc21 | 18.4
Cn1cc(/C=C/C(=O)NS(=O)(=O)c2cc(Cl)c(Cl)s2)c2c(Oc3ccc4ccccc4c3)cccc21 | 4.6
Cn1cc(/C=C/C(=O)NS(=O)(=O)c2ccc(F)cc2)c2c(Oc3ccc4ccccc4c3)cccc21 | 9.4
Cn1cc(/C=C/C(=O)NS(=O)(=O)c2ccc(F)c(F)c2)c2c(Oc3ccc(Cl)c(Cl)c3)cccc21 | 12.4
Cn1cc(/C=C/C(=O)NS(=O)(=O)c2cc(Cl)cc(Cl)c2)c2c(Oc3ccc4ccccc4c3)cccc21 | 8.7
Cn1cc(/C=C/C(=O)NS(=O)(=O)c2cc(F)c(F)cc2F)c2c(Oc3ccc(F)cc3F)cccc21 | 84.8
Cn1cc(/C=C/C(=O)NS(=O)(=O)c2cc(F)c(F)cc2F)c2c(Oc3ccc(Cl)c(Cl)c3)cccc21 | 2.6
COc1ccc(S(=O)(=O)NC(=O)/C=C/c2cn(C)c3cccc(Oc4ccc5ccccc5c4)c23)cc1 | 101

Target: Prostaglandin F2-alpha receptor (Homo sapiens, UniProt P43088)
Experiment: Displacement of radioligand from FP receptor
Details: not given

Sequence of Prostaglandin F2-alpha receptor (P43088 whole entry): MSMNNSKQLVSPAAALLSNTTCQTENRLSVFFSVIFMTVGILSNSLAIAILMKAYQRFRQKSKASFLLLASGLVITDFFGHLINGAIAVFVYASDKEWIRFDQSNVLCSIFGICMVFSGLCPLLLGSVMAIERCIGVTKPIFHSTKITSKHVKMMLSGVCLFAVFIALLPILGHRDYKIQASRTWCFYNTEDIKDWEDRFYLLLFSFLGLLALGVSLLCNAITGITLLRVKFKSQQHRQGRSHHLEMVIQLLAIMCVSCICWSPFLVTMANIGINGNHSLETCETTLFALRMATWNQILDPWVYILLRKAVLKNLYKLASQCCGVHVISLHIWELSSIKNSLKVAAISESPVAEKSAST

Compound | IC50 [nM]
Cn1cc(/C=C/C(=O)NS(=O)(=O)c2ccc(F)c(F)c2)c2c(Oc3ccc(F)c(Cl)c3)cccc21 | 1820
Cn1cc(/C=C/C(=O)NS(=O)(=O)c2ccc(F)c(F)c2)c2c(Oc3ccc(Cl)c(Cl)c3)cccc21 | 2400
Cn1cc(/C=C/C(=O)NS(=O)(=O)c2cc(F)c(F)cc2F)c2c(Oc3ccc(Cl)c(Cl)c3)cccc21 | 4640

Target: T1, Prostaglandin E2 receptor EP3 subtype
Experiment: Displacement of [3H]PGE2 from human EP3 receptor at 20 uM in presence of 10% human serum
Details: not given

Compound | IC50 [nM]
Cn1cc(/C=C/C(=O)NS(=O)(=O)c2cc(F)c(F)cc2F)c2c(Oc3cnc4ccccc4n3)cccc21 | 128
Cn1cc(/C=C/C(=O)NS(=O)(=O)c2ccc(F)c(F)c2)c2c(Oc3ccc4ncccc4c3)cccc21 | 130
Cn1cc(/C=C/C(=O)NS(=O)(=O)c2cc(F)c(F)cc2F)c2c(Oc3ccc4ncccc4c3)cccc21 | 168
Cn1cc(/C=C/C(=O)NS(=O)(=O)c2cccc(F)c2)c2c(Oc3ccc4ccccc4c3)cccc21 | 116
Cn1cc(/C=C/C(=O)NS(=O)(=O)c2ccc(F)c(F)c2)c2c(Oc3ccc(F)c(F)c3)cccc21 | 196
Cn1cc(/C=C/C(=O)NS(=O)(=O)c2cc(F)c(F)cc2F)c2c(Oc3ccc(F)c(F)c3)cccc21 | 209
Cn1cc(/C=C/C(=O)NS(=O)(=O)c2c(F)cccc2F)c2c(Oc3ccc4ccccc4c3)cccc21 | 710
Cn1cc(/C=C/C(=O)NS(=O)(=O)c2cc(F)c(F)cc2F)c2c(Oc3ccc(Cl)cc3F)cccc21 | 156
Cn1cc(/C=C/C(=O)NS(=O)(=O)c2cc(F)c(F)cc2F)c2c(Oc3ccc(Cl)cc3)cccc21 | 393
Cn1cc(/C=C/C(=O)NS(=O)(=O)c2ccc(F)c(F)c2)c2c(Oc3ccc(F)c(Cl)c3)cccc21 | 81.5
Cn1cc(/C=C/C(=O)NS(=O)(=O)c2ccccc2Cl)c2c(Oc3ccc4ccccc4c3)cccc21 | 1680
Cn1cc(/C=C/C(=O)NS(=O)(=O)c2cc(Cl)c(Cl)s2)c2c(Oc3ccc4ccccc4c3)cccc21 | 89.6
Cn1cc(/C=C/C(=O)NS(=O)(=O)c2ccc(F)cc2)c2c(Oc3ccc4ccccc4c3)cccc21 | 182
Cn1cc(/C=C/C(=O)NS(=O)(=O)c2ccc(F)c(F)c2)c2c(Oc3ccc(Cl)c(Cl)c3)cccc21 | 50.8
Cn1cc(/C=C/C(=O)NS(=O)(=O)c2cc(Cl)cc(Cl)c2)c2c(Oc3ccc4ccccc4c3)cccc21 | 321
Cn1cc(/C=C/C(=O)NS(=O)(=O)c2cc(F)c(F)cc2F)c2c(Oc3ccc(Cl)c(Cl)c3)cccc21 | 45.2

Target: Prostaglandin E2 receptor EP2 subtype (Homo sapiens, UniProt P43116)
Experiment: Displacement of radioligand from EP2 receptor
Details: not given

Sequence of Prostaglandin E2 receptor EP2 subtype (P43116 whole entry): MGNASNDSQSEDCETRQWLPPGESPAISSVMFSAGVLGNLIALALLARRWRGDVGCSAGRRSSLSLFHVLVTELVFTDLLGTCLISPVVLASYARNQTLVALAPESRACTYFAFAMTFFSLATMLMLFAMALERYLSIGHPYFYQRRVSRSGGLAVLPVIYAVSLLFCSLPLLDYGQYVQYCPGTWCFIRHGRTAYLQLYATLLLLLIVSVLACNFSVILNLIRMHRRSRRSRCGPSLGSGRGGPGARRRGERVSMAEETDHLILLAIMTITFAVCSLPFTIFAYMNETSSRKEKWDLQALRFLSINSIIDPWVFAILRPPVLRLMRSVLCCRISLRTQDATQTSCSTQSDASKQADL

Compound | IC50 [nM]
Cn1cc(/C=C/C(=O)NS(=O)(=O)c2ccc(F)c(F)c2)c2c(Oc3ccc(F)c(Cl)c3)cccc21 | > 10000
Cn1cc(/C=C/C(=O)NS(=O)(=O)c2ccc(F)c(F)c2)c2c(Oc3ccc(Cl)c(Cl)c3)cccc21 | 4200
Cn1cc(/C=C/C(=O)NS(=O)(=O)c2cc(F)c(F)cc2F)c2c(Oc3ccc(Cl)c(Cl)c3)cccc21 | 7680

Tested on: not listed separately
Experiment: Metabolic stability in rat liver microsome assessed as compound remaining at 5 uM after 30 mins
Type: ADME
Details: liver microsomes, read-out: Stability
Outline: (§1)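 Liver microsomes at 0.8 mg/mL protein incubated with compound at 5 µM. Percent parent remaining after 30 min measured by LC–MS/MS.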

Compound | remaining at 0.5 h, 5 µM [%]
Cn1cc(/C=C/C(=O)NS(=O)(=O)c2ccc(F)c(F)c2)c2c(Oc3ccc(F)c(Cl)c3)cccc21 | 32
Cn1cc(/C=C/C(=O)NS(=O)(=O)c2ccc(F)c(F)c2)c2c(Oc3ccc(Cl)c(Cl)c3)cccc21 | 14.9

Target: T2, Prostaglandin E2 receptor EP1 subtype (Homo sapiens, UniProt P34995)
T2 sequence (P34995 whole entry): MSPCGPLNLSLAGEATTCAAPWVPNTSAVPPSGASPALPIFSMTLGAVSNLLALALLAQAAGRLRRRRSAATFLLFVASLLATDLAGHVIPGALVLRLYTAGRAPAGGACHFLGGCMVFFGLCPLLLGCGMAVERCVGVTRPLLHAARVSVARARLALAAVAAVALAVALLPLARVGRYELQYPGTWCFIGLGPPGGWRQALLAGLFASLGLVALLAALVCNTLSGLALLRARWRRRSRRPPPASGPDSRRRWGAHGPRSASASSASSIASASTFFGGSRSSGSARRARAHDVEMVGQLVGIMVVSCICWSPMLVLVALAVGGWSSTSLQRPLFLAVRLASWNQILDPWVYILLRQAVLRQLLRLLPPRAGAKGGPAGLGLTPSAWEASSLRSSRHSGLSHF
Experiment: Displacement of radioligand from EP1 receptor
Details: not given

Compound | IC50 [nM]
Cn1cc(/C=C/C(=O)NS(=O)(=O)c2ccc(F)c(F)c2)c2c(Oc3ccc(Cl)c(Cl)c3)cccc21 | > 10000
Cn1cc(/C=C/C(=O)NS(=O)(=O)c2cc(F)c(F)cc2F)c2c(Oc3ccc(Cl)c(Cl)c3)cccc21 | 5320

Target: Prostacyclin receptor (Homo sapiens, UniProt P43119)
Experiment: Displacement of radioligand from IP receptor
Details: not given

Sequence of Prostacyclin receptor (P43119 whole entry): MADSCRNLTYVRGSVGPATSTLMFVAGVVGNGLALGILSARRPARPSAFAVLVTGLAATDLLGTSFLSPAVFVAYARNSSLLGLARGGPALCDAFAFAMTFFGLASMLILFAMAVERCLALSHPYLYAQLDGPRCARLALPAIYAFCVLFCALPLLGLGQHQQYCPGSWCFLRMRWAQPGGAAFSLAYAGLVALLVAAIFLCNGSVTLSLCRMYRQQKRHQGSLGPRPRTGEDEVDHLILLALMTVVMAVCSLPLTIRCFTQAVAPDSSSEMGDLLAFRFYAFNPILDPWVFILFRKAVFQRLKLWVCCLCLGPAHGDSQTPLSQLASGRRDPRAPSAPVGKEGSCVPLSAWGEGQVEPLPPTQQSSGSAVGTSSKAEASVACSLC

Compound | IC50 [nM]
Cn1cc(/C=C/C(=O)NS(=O)(=O)c2ccc(F)c(F)c2)c2c(Oc3ccc(F)c(Cl)c3)cccc21 | 4100

Target: T3, Prostaglandin E2 receptor EP3 subtype (Homo sapiens) (UniProt P43115)
T3 sequence (whole entry): T1 sequence (P43115 whole entry)
Experiment: Ratio IC50 for human EP3 receptor in presence of human serum to IC50 for human EP3 in absence of human serum
Details: not given

Compound | Ratio IC50
Cn1cc(/C=C/C(=O)NS(=O)(=O)c2cc(F)c(F)cc2F)c2c(Oc3cnc4ccccc4n3)cccc21 | 17.7
Cn1cc(/C=C/C(=O)NS(=O)(=O)c2ccc(F)c(F)c2)c2c(Oc3ccc4ncccc4c3)cccc21 | 68.7
Cn1cc(/C=C/C(=O)NS(=O)(=O)c2cc(F)c(F)cc2F)c2c(Oc3ccc4ncccc4c3)cccc21 | 19.8
Cn1cc(/C=C/C(=O)NS(=O)(=O)c2cccc(F)c2)c2c(Oc3ccc4ccccc4c3)cccc21 | 6.6
Cn1cc(/C=C/C(=O)NS(=O)(=O)c2ccc(F)c(F)c2)c2c(Oc3ccc(F)c(F)c3)cccc21 | 41.9
Cn1cc(/C=C/C(=O)NS(=O)(=O)c2cc(F)c(F)cc2F)c2c(Oc3ccc(F)c(F)c3)cccc21 | 55
Cn1cc(/C=C/C(=O)NS(=O)(=O)c2c(F)cccc2F)c2c(Oc3ccc4ccccc4c3)cccc21 | 121
Cn1cc(/C=C/C(=O)NS(=O)(=O)c2cc(F)c(F)cc2F)c2c(Oc3ccc(Cl)cc3F)cccc21 | 35.6
Cn1cc(/C=C/C(=O)NS(=O)(=O)c2cc(F)c(F)cc2F)c2c(Oc3ccc(Cl)cc3)cccc21 | 132
Cn1cc(/C=C/C(=O)NS(=O)(=O)c2ccc(F)c(F)c2)c2c(Oc3ccc(F)c(Cl)c3)cccc21 | 3
Cn1cc(/C=C/C(=O)NS(=O)(=O)c2ccccc2Cl)c2c(Oc3ccc4ccccc4c3)cccc21 | 91.3
Cn1cc(/C=C/C(=O)NS(=O)(=O)c2cc(Cl)c(Cl)s2)c2c(Oc3ccc4ccccc4c3)cccc21 | 19.4
Cn1cc(/C=C/C(=O)NS(=O)(=O)c2ccc(F)cc2)c2c(Oc3ccc4ccccc4c3)cccc21 | 19.4
Cn1cc(/C=C/C(=O)NS(=O)(=O)c2ccc(F)c(F)c2)c2c(Oc3ccc(Cl)c(Cl)c3)cccc21 | 4.1
Cn1cc(/C=C/C(=O)NS(=O)(=O)c2cc(Cl)cc(Cl)c2)c2c(Oc3ccc4ccccc4c3)cccc21 | 37
Cn1cc(/C=C/C(=O)NS(=O)(=O)c2cc(F)c(F)cc2F)c2c(Oc3ccc(Cl)c(Cl)c3)cccc21 | 17.1

Tested on: not listed separately
Experiment: Metabolic stability in human liver microsome assessed as compound remaining at 5 uM after 30 mins
Type: ADME
Details: liver microsomes, read-out: Stability
Outline: as §1

Compound | remaining at 0.5 h, 5 µM [%]
Cn1cc(/C=C/C(=O)NS(=O)(=O)c2ccc(F)c(F)c2)c2c(Oc3ccc(F)c(Cl)c3)cccc21 | 91.5
Cn1cc(/C=C/C(=O)NS(=O)(=O)c2ccc(F)c(F)c2)c2c(Oc3ccc(Cl)c(Cl)c3)cccc21 | 58.8

Target: Prostaglandin E2 receptor EP4 subtype (Homo sapiens, UniProt P35408)
Experiment: Displacement of radioligand from EP4 receptor
Details: not given

Sequence of Prostaglandin E2 receptor EP4 subtype (P35408 whole entry): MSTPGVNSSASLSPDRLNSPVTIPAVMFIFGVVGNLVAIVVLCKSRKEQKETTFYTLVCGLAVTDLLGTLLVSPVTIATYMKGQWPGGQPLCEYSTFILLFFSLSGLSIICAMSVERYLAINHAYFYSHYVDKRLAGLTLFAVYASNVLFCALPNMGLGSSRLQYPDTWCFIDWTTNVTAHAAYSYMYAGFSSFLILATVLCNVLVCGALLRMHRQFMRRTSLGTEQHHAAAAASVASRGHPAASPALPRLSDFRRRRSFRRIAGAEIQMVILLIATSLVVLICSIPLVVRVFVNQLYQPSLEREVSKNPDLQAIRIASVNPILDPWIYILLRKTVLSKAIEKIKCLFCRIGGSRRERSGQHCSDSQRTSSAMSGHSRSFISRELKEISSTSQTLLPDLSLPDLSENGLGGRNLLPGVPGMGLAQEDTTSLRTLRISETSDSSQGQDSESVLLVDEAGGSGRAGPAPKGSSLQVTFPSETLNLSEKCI

Compound | IC50 [nM]
Cn1cc(/C=C/C(=O)NS(=O)(=O)c2ccc(F)c(F)c2)c2c(Oc3ccc(F)c(Cl)c3)cccc21 | > 10000
Cn1cc(/C=C/C(=O)NS(=O)(=O)c2ccc(F)c(F)c2)c2c(Oc3ccc(Cl)c(Cl)c3)cccc21 | 20400
Cn1cc(/C=C/C(=O)NS(=O)(=O)c2cc(F)c(F)cc2F)c2c(Oc3ccc(Cl)c(Cl)c3)cccc21 | 13000
